Laboratory results from ChEMBL document CHEMBL1138791, “Acyl sulfonamide anti-proliferatives: benzene substituent structure-activity relationships for a novel class of antitumor agents” (J Med Chem, 2004).

Tests used:
[1] = Diameter of zone of inhibition for cell colony formation of normal fibroblast at the dose of 200 ug; Range is 0-4.875; assay type: functional, Homo sapiens
Method in brief: (§1)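 Soft agar disk diffusion: leukemia (L1210), solid tumor (HCT116, or colon H15) and normal fibroblast cells seeded in soft agar in separate 60 mm dishes. Compound applied to a filter paper disk (dose in μg/disk) set on the agar. Colony-formation inhibition zones read after 6–7 days at 37 °C. 200 zone units = 6.5 mm; 950 = total inhibition; a range marks partial colony shrinkage. n > 2 unless noted.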

[2] = tested on: L1210; assay: Diameter of zone of inhibition for cell colony formation of leukemia L1210 at the dose of 200 ug; assay type: functional, Mus musculus; method in brief: as §1
[3] = tested on: HCT-116; assay: Diameter of zone of inhibition for cell colony formation of solid tumor HCT116 at the dose of 200 ug; assay type: functional, Homo sapiens
Method in brief: (§2)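 HCT116, L1210 leukaemia and normal fibroblast cells were seeded in soft agar in separate 60 mm dishes. The compound was applied to a filter-paper disk laid on the agar. Colony-formation inhibition zones were read after 6–7 days at 37 °C and expressed in zone units (200 units = 6.5 mm; 950 = total inhibition; 0 = none). n > 2 unless otherwise indicated.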

[4] = Diameter of zone of inhibition for cell colony formation of normal fibroblast at the dose of 210 ug; Range is 0-11.375; assay type: functional, Homo sapiens; method in brief: as §1
[5] = tested on: Mus musculus; assay: Tumor growth delay of human HCT116 colorectal carcinoma in mice after intravenous administration at dose of 63 mg/kg; assay type: functional
Method in brief: (§3)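 Female nude mice were implanted with HCT116 tumour tissue from donor mice and randomized once tumours averaged 100 mm3. The sodium salt in saline (pH 7.4) was given by iv bolus on days 1–5 and 8–12. Tumour volumes were recorded twice weekly. TGD = T − C, the time to reach 500 mm3 taken from a fitted tumour-growth model.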

[6] = tested on: Mus musculus; assay: Tumor growth delay of human HCT116 colorectal carcinoma in mice after intravenous administration at dose of 32 mg/kg; assay type: functional; method in brief: as §3
[7] = Diameter of zone of inhibition for cell colony formation of solid tumor H15 at the dose of 210 ug; assay type: functional, Homo sapiens; method in brief: as §1
[8] = tested on: L1210; assay: Diameter of zone of inhibition for cell colony formation of leukemia L1210 at the dose of 210 ug; assay type: functional, Mus musculus; method in brief: as §1
[9] = Diameter of zone of inhibition for cell colony formation of normal fibroblast at the dose of 210 ug; Range is 0-2.6; assay type: functional, Homo sapiens; method in brief: as §1
[10] = tested on: HCT-116; assay: Diameter of zone of inhibition for cell colony formation of solid tumor HCT116 at the dose of 210 ug; assay type: functional, Homo sapiens; method in brief: as §2

SMILES | Inhibition [1] [mm] | Inhibition [2] [mm] | Inhibition [3] [mm] | Inhibition [4] [mm] | Growth delay [5] [days] | Growth delay [6] [days] | Inhibition [7] [mm] | Inhibition [8] [mm] | Inhibition [9] [mm] | Inhibition [10] [mm]
O=C(NS(=O)(=O)c1ccc(Cl)cc1)c1ccc(Cl)c(Cl)c1 | 4.87 | 6.5 | 13 |  |  |  |  |  |  | 
O=C(NS(=O)(=O)c1ccc(Cl)cc1)c1ccc(Br)cc1Cl |  |  |  | 11.37 | 23 | 12 | 14.95 | 6.5 |  | 
O=C(NS(=O)(=O)c1ccc(Cl)cc1)c1cc(Cl)cc(Cl)c1 |  |  |  |  |  |  |  | 4.87 | 2.6 | 10.72
